Assay results from paper PMC3580291 (Cell Calcium, 2013).
Like-named read-outs stand apart in the source and are kept apart here. Blank lines part the entries; values can stand above or below the molecule they belong to.

What was measured:
[1] = biological target: STIM1/Orai1 currents (Homo sapiens, UniProt Q96D31); experiment: whole-cell patch-clamp of STIM1-mediated Orai1 currents in HEK293 cells; assay type: cell-based; details: for inhibition of maximally activated STIM1/Orai1 currents: whole cell inward current at −74 mV, HEK293; for kinetics of Orai1 current inhibition, slower than La^3+: relative to La^3+; for recovery of Orai1 currents upon wash-out: after full block by 10 μM, 4–5 min wash-out with 10 mM Ca^2+ solution
Method in brief: (§1)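 HEK293 cells transfected with CFP-STIM1 plus YFP-Orai construct and recorded 24 h later. Whole-cell patch clamp at 20–24 °C with passive store depletion via a pipette containing (mM) 145 Cs methanesulfonate, 20 EGTA, 3.5 MgCl2, 8 NaCl, 10 HEPES, pH 7.2. Bath contained 10 mM CaCl2, pH 7.4. Ramps from −90 to +90 mV over 1 s, every 5 s, from 0 mV holding. Inward current taken at −74 mV. Leak correction used the initial trace or post-10 μM La3+ trace.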

[2] = system: CRAC currents; details: cited from earlier work
[3] = system: Orai1 currents; details: cited from earlier work
[4] = system: Orai2; details: high concentrations (50 μM), compared with Orai1; cited from earlier work
[5] = system: Orai3; details: cited from earlier work
[6] = system: interleukin-2 (IL-2) production in lymphocytes; details: cited from earlier work
[7] = system: CRAC/SOC currents in RBL cells; details: 30 μM; cited from earlier work
[8] = biological target: STIM1/Orai3 currents (Homo sapiens, UniProt Q9BRQ5); experiment: whole-cell patch-clamp of STIM1-mediated Orai3 currents in HEK293 cells; assay type: cell-based; details: for inhibition of maximally activated STIM1/Orai3 currents: 10 μM, whole cell inward current at −74 mV, HEK293; for recovery of Orai3 currents upon wash-out: after full block by 10 μM, 4–5 min wash-out with 10 mM Ca^2+ solution
Method in brief: as §1

[9] = biological target: CFP-STIM1/YFP-STIM1 oligomerization (Homo sapiens, UniProt Q13586); experiment: confocal FRET microscopy of STIM1 oligomerization; assay type: cell-based; details: 10 μM applied 5 min before store-depletion with 2 μM thapsigargin
Method in brief: (§2)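 HEK293 cells transfected with CFP/YFP-tagged STIM1 and/or Orai1 and imaged 24 h later by confocal FRET microscopy with 457/488/514 nm laser lines. CFP, FRET and YFP images used about 900–1500 ms illumination. Crosstalk and cross-excitation factors were set per construct daily. Pixelwise corrected FRET (NFRET) was computed after background subtraction, limited to CFP:YFP molar ratio 1:10–10:1. Data given as mean ± S.E.M.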

[10] = biological target: STIM1-CFP/Orai1-YFP interaction (Homo sapiens, UniProt Q13586+Q96D31); experiment: confocal FRET microscopy of STIM1/Orai1 coupling; assay type: cell-based; details: 10 μM after store-depletion by thapsigargin; HEK cells
Method in brief: as §2

[11] = biological target: 2-APB stimulated Orai3 currents (Homo sapiens, UniProt Q9BRQ5); experiment: whole-cell patch-clamp of 2-APB stimulated Orai3 currents; assay type: cell-based
[12] = biological target: STIM1/Orai1 E106D (Homo sapiens, UniProt Q96D31, E106D); experiment: whole-cell patch-clamp of STIM1-activated Orai1 E106D pore mutant currents; assay type: cell-based
Method in brief: as §1

[13] = biological target: STIM1/Orai1 D110/112/114A (Homo sapiens, UniProt Q96D31, D110A/D112A/D114A); assay type: cell-based; details: 10 μM
[14] = system: endogenous CRAC channels of RBL-2H3 cells; experiment: whole-cell patch-clamp of endogenous CRAC currents in RBL-2H3 cells; assay type: cell-based, rat; details: 10 μM; passive store-depletion; −74 mV
Method in brief: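 RBL-2H3 cells grown in RPMI 1640 with 10% FBS, 1% penicillin–streptomycin and 1% L-glutamine at 37 °C, 5% CO2. Endogenous CRAC current activated by passive store depletion (20 mM EGTA pipette) in whole-cell mode. Inward current at −74 mV followed during perfusion of 10 μM test compound, with 10 μM La3+ as reference.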

[15] = biological target: rat-TRPV6 channels (Rattus norvegicus, UniProt Q9R186); experiment: whole-cell patch-clamp of TRPV6 expressing HEK293 cells; assay type: cell-based; details: 10 μM, −74 mV
[16] = biological target: L-type Ca^2+ channels (Homo sapiens, UniProt Q13936); experiment: whole-cell patch-clamp of L-type Ca2+ channel expressing HEK293 cells; assay type: cell-based; details: 10 μM
[17] = system: HEK293 cells; assay type: cell-based
[18] = biological target: CaV1.2 (L-type) (Homo sapiens, UniProt Q13936); experiment: selectivity profile, over-expressed ion channel; assay type: cell-based; details: Activity (IC50), antagonistic action; Human CaV1.2 (L-type)
[19] = system: human lung mast cells; details: 3 μM; cited from earlier work
[20] = system: RBL mast cells; details: read-out: IC50 on RBL mast cells; cited from earlier work
[21] = system: STIM1 clustering in smooth muscle cells; details: cited from earlier work

STIM1/Orai1 currents, sequence (Q96D31 whole entry): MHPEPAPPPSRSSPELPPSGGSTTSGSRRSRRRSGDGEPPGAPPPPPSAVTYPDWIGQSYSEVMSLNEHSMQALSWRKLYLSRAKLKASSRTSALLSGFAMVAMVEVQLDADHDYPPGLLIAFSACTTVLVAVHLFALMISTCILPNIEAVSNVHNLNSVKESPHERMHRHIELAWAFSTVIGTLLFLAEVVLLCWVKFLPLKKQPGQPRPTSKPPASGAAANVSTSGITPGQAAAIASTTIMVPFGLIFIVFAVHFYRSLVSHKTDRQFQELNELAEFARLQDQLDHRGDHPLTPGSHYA
STIM1/Orai1 currents, sequence (Q13586 23-685 partner): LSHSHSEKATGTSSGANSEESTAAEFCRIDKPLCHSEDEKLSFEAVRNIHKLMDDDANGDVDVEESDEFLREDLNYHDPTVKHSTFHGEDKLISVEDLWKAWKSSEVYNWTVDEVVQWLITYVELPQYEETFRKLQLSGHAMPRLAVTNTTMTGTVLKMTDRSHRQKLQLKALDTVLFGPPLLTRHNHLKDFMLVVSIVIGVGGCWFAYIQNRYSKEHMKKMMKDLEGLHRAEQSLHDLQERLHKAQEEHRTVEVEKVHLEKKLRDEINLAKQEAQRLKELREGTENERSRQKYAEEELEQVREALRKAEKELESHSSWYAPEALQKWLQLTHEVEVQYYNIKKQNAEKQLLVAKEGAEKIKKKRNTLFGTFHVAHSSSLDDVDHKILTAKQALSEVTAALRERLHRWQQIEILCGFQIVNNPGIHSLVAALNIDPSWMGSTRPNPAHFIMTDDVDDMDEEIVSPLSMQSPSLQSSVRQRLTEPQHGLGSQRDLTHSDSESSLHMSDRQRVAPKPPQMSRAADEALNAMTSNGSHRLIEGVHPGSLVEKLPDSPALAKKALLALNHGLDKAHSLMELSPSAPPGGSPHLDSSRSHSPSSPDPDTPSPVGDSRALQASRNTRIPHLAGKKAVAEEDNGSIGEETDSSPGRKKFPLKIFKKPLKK
STIM1/Orai1 E106D, sequence (Q96D31 whole entry E106D): as the sequence (Q96D31 whole entry) above, with E106D counted along it
STIM1/Orai1 E106D, sequence (Q13586 23-685 partner): as the sequence (Q13586 23-685 partner) above
L-type Ca^2+ channels, sequence (Q13936 1-2138 isoform Q13936-20): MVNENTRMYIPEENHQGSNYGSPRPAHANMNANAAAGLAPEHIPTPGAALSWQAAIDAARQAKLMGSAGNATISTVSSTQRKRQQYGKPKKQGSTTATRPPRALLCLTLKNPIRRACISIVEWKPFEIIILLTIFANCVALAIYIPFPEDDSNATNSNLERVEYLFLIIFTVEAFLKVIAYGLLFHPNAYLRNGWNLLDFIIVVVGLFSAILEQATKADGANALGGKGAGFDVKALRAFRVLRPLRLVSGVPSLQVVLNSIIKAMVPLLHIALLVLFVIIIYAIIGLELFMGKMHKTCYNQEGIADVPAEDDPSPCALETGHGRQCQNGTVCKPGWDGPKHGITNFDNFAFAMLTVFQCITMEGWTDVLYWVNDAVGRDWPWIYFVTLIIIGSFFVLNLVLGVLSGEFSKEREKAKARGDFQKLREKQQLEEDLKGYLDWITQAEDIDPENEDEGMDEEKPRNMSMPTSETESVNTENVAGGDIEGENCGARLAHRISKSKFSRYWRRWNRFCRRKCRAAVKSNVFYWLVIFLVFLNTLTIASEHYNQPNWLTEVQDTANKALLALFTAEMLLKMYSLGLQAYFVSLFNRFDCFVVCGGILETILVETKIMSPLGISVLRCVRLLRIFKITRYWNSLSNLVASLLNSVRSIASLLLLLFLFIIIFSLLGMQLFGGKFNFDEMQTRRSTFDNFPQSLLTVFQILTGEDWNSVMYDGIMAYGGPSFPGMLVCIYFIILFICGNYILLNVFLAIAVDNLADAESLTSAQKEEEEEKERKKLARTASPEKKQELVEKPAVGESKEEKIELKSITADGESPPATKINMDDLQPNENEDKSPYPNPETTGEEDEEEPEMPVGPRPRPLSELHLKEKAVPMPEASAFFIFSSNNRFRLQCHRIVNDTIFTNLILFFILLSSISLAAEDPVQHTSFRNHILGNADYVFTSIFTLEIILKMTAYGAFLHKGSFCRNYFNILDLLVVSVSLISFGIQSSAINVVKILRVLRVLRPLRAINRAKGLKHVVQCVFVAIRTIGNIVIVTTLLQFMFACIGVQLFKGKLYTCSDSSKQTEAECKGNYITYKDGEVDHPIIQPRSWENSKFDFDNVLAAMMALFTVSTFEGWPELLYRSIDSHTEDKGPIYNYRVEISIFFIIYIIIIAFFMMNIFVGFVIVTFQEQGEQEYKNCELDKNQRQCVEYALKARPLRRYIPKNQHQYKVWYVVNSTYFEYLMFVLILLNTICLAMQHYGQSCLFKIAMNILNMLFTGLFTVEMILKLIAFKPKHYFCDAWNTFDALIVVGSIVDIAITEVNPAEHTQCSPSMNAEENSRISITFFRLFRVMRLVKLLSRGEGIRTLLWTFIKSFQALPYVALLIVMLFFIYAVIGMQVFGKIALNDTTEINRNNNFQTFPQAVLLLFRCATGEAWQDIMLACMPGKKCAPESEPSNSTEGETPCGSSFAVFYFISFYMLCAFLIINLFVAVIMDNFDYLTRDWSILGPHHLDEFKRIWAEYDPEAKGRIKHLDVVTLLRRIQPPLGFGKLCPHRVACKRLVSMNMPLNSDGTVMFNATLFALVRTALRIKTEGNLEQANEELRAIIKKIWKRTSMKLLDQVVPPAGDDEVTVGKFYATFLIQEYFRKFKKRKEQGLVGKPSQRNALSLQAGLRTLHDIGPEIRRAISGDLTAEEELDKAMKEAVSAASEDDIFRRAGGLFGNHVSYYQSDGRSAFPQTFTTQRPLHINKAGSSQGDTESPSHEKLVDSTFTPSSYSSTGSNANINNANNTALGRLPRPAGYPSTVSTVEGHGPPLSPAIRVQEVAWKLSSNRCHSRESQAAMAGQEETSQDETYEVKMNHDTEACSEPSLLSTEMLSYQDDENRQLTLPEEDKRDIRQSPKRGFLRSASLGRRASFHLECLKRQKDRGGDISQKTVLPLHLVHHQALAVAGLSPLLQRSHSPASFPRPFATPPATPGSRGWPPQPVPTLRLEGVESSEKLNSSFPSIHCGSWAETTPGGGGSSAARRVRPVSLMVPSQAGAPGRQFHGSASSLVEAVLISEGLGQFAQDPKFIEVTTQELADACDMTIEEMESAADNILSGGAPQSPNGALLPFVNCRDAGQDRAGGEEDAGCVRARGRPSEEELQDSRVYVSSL
L-type Ca^2+ channels, sequence (Q08289 whole entry partner): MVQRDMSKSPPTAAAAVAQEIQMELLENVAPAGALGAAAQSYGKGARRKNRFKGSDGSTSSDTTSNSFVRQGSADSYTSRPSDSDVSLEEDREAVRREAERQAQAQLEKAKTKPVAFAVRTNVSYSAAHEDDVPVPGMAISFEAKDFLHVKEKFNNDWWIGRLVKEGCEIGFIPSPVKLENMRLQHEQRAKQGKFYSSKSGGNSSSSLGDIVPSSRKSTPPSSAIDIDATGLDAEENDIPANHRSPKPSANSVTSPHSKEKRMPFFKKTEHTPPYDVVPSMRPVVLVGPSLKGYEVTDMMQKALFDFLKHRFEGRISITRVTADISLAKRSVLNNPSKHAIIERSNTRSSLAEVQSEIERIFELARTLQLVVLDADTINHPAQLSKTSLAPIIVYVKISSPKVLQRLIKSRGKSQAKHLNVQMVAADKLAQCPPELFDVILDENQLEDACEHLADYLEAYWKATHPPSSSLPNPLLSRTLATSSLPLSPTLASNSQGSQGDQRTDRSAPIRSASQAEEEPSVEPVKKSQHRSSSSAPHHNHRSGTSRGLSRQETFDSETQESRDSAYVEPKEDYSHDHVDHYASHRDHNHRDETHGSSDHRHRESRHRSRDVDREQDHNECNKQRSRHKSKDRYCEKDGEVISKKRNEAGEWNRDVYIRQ
L-type Ca^2+ channels, sequence (P54289 25-1103 partner): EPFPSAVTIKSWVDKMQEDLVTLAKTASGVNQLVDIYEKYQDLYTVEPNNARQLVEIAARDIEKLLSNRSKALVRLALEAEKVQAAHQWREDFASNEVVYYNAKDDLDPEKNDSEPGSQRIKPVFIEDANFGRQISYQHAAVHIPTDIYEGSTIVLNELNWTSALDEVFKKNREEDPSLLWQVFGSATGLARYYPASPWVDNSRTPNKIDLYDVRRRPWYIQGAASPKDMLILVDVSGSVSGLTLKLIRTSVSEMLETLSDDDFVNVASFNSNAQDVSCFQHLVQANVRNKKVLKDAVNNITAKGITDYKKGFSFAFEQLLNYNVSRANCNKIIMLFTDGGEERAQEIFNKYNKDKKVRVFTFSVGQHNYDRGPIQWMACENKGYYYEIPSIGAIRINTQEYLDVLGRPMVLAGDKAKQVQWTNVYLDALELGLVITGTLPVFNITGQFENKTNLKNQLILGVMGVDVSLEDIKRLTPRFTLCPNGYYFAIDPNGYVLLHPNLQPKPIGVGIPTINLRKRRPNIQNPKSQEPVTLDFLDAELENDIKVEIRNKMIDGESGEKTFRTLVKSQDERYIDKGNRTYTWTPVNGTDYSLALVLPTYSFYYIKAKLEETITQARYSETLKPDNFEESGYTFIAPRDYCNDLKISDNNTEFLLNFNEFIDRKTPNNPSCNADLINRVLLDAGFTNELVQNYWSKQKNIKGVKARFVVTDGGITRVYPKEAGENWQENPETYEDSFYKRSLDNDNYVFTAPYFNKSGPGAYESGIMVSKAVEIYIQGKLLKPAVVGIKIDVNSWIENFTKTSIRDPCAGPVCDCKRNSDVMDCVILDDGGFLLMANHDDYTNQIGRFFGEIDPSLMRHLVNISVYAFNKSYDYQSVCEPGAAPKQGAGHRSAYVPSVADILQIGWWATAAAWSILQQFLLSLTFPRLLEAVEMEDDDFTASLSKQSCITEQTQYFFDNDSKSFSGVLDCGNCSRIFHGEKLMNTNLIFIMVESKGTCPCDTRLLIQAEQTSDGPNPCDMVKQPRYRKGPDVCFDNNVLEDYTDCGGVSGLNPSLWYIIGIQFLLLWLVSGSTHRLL
CFP-STIM1/YFP-STIM1 oligomerization, sequence (Q13586 23-685): as the sequence (Q13586 23-685 partner) above
CFP-STIM1/YFP-STIM1 oligomerization, sequence (Q13586 23-685): as the sequence (Q13586 23-685 partner) above
STIM1-CFP/Orai1-YFP interaction, sequence (Q96D31 whole entry): as the sequence (Q96D31 whole entry) above
STIM1-CFP/Orai1-YFP interaction, sequence (Q13586 23-685): as the sequence (Q13586 23-685 partner) above

SMILES: NCCOB(c1ccccc1)c1ccccc1 [2-APB, 2-aminoethoxydiphenylborate]
effect on STIM1/Orai1 currents ([1]; 75 μM): transient stimulation followed by a complete inhibition
effect on CRAC currents ([2]; concentrations higher than 10 μM): completely blocked
effect on CRAC currents ([2]; low concentrations (1–5 μM)): enhanced
effect on over-expressed Orai1 ([3]; high concentrations (50 μM)): robust block
effect on Orai1 currents ([3]; higher concentrations (>40 μM)): inhibit
effect on Orai1 currents ([3]; low concentrations (5 μM)): enhance
effect on over-expressed Orai2 [4]: less sensitive
effect on Orai3 currents ([5]; 75 μM, independent of STIM1): robust current stimulation
effect on over-expressed Orai3 [5]: robustly stimulated

SMILES: Cc1nnsc1C(=O)Nc1ccc(-n2nc(C(F)(F)F)cc2C(F)(F)F)cc1 [BTP2]
effect on interleukin-2 (IL-2) production in lymphocytes [6]: potently blocks

SMILES: [La+3] [La^3+, reference compound]
inhibition of maximally activated STIM1/Orai1 currents ([1]; 10 μM): complete inhibition
inhibition of TRPV6 currents [15]: fully blocked
inhibition of L-type Ca^2+ channel currents [16]: fully blocked

Now from value to molecule, other results behind:

time to full blockade of STIM1-activated Orai1 currents ([1]; 10 μM (Fig. 2B)): ≤ 50 s
inhibition of maximally activated STIM1/Orai1 currents ([1]; 10 μM): full and rapid blockade
SMILES: CC/C(=C(/CC)c1ccc(O)cc1)c1ccc(O)cc1 [DES, diethylstilbestrol, reference compound]
block of CRAC/SOC currents in RBL cells [7]: effective block

kinetics of Orai1 current inhibition, slower than La^3+ ([1]; 10 μM): 2.5 fold
inhibition of maximally activated STIM1/Orai1 currents ([1]; 10 μM): complete Orai1 current inhibition
recovery of Orai1 currents upon wash-out [1]: not readily reversible
inhibition of maximally activated STIM1/Orai3 currents [8]: fully inhibited
recovery of Orai3 currents upon wash-out [8]: not readily reversible
SMILES: O=C(Nc1ccn(Cc2ccccc2Oc2ccccc2)n1)c1c(F)cccc1F [GSK-5503A, 2,6-difluoro-N-(1-(2-phenoxybenzyl)-1H-pyrazol-3-yl)benzamide]

Hill coefficient, inhibition of Orai1 currents [1]: ~1
inhibition of CRAC currents upon intracellular application ([1]; 10 μM intracellular application, data not shown): slight inhibition
inhibition of STIM1/Orai1 monovalent currents in divalent free (DVF) solution ([1]; 10 μM, Na^+ as main charge carrier): fully blocked
kinetics of Orai1 current inhibition, slower than La^3+ ([1]; 10 μM): 2.5 fold
inhibition of maximally activated STIM1/Orai1 currents ([1]; 10 μM): complete Orai1 current inhibition
recovery of Orai1 currents upon wash-out [1]: not readily reversible
Hill coefficient, inhibition of Orai3 currents [8]: ~1
inhibition of maximally activated STIM1/Orai3 currents [8]: fully inhibited
recovery of Orai3 currents upon wash-out [8]: not readily reversible
effect on FRET increase (STIM1 oligomerization) upon store-depletion [9]: unaffected
effect on FRET plateau representing STIM1/Orai1 interaction [10]: did not significantly alter
inhibition of maximally 2-APB stimulated Orai3 currents ([11]; 10 μM, 75 μM 2-APB): totally ineffective
inhibition of maximally 2-APB activated Orai3 currents ([11]; 100 μM): full inhibition
inhibition at 50 µM ([11]; read-out: inhibition of maximally 2-APB activated Orai3 currents): 50%
inhibition of STIM1-activated Orai1 E106D currents ([12]; 10 μM): no inhibition
inhibition of TRPV6 currents [15]: completely inhibited
inhibition of L-type Ca^2+ channel currents [16]: moderate inhibition
SMILES: O=C(Nc1ccn(Cc2ccc(O)cc2C(F)(F)F)n1)c1c(F)cccc1F [GSK-7975A, 2,6-difluoro-N-(1-(4-hydroxy-2-(trifluoromethyl)benzyl)-1H-pyrazol-3-yl)benzamide]
effect on Ca^2+-induced fast inactivation of STIM1/Orai1 ([1]; 3 μM (Suppl. Fig. 1)): did not significantly increase inactivation
inhibition of STIM1-mediated Orai1 E106D currents ([12]; 100 μM): substantially but not fully restored the inhibitory effect
inhibition of STIM1-activated Orai1 D110/112/114A currents [13]: substantial inhibition almost comparable to that of wild-type Orai1
inhibition of RBL CRAC currents [14]: fully blocked
amount of Ca^2+ released from ER stores ([17]; 10 μM pre-incubation, stimulation by carbachol (CCH) or BHQ): not markedly altered
inhibition of endogenous store-operated Ca^2+ entry of HEK293 cells ([17]; pre-incubation with 10 μM, Fura-2): substantially inhibited
IC50 [18]: ~8 µM
Ca^2+ influx in human lung mast cells [19]: significantly reduced
release of inflammatory mediators from human lung mast cells [19]: significantly reduced

inhibition of maximally activated STIM1/Orai1 currents ([1]; 10 μM): reduced Orai1 currents
SMILES: COc1ccc(OC)c(-c2ccc(NC(=O)c3ccncc3F)cc2)c1 [Synta-66, N-(2′,5′-dimethoxy-[1,1′-biphenyl]-4-yl)-3-fluoroisonicotinamide, reference compound]
inhibition of maximally activated STIM1/Orai3 currents [8]: inhibited Orai3 currents at a similar rate to the GSK compounds
IC50 [20]: 1 to 3 µM
interference with STIM1 clustering [21]: does not interfere with STIM1 clustering
